ChEMBL document CHEMBL1127051, “Vanilloids. 1. Analogs of capsaicin with antinociceptive and antiinflammatory activity” (J Med Chem, 1993)

Assays:
Mus musculus [1] = assay: Percentage inhibition in mouse by using Croton oil-inflamed mouse ear test (topical dosing).; assay type: functional; parameters: concentration or dose not given beside the values
Method in brief: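 Male Cox ICR mice (25–35 g), 10 per group. Left ear given 25 μL of 1% compound in ethanol, repeated ~17 h later; 1 h after that, both ears given 25 μL 2% croton oil. After 4 h, 5 mm ear punches weighed. % inhibition = [(C − T1)/C]×100, using left-minus-right weight differences versus vehicle controls.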

Mus musculus [2] = assay: Latency time measured by mouse hot plate test after subcutaneous administration at 200 mg/kg; assay type: functional; parameters: unit: s
Method in brief: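 Male CF-1 mice, 8 per group, given test agent sc in 0.2 mL ethanol/Tween-80/saline (10/10/80); dose 0.68 mmol (200 mg/kg for capsaicin). Placed on copper surface held at 55 ± 0.5 °C. Paw-response latency (s) reported as group mean ± SD; pretest latency ~5 s.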

[3] = (§1) Acute toxicity after intraperitoneal dose at 200 mg/kg in mice; assay type: organism-based; parameters: dose 200 mg/kg, route intraperitoneal; settings: mouse, in vivo, ip, read-out: Lethality
Method in brief: (§2)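 Single intraperitoneal dose at the listed mg/kg; acute toxicity scored as % lethality = number of deaths / number of animals dosed, 7–10 animals per group.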

Rattus norvegicus [4] = assay: Percentage analgesia by rat hot plate test after oral administration at 300 mg/kg.; assay type: functional
Method in brief: (§3)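 Rats fasted 18 h, prescreened on a 55 ± 0.5 °C hot plate (latency <12 s, else lowest <30 s) to set the 0 h value. Groups of 8 dosed orally in sesame oil (1 mL/200 g); latency read at 1.5, 3, 5 h (24 h if persisting). %analgesia = [(LT(t) − LT(0))/(60 − LT(0))]×100, taken at the time of maximal latency.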

[5] = Acute toxicity after intraperitoneal dose at 50 mg/kg in mice; assay type: organism-based; parameters: dose 50 mg/kg, route intraperitoneal; settings: mouse, in vivo, ip, read-out: Lethality; method in brief: as §2
Mus musculus [6] = organism: Mus musculus; assay: Ratio of the number of responders to the number of animals tested; 0/8; assay type: functional
Mus musculus [7] = organism: Mus musculus; assay: Ratio of the number of responders to the number of animals tested; 6/8; assay type: functional
Mus musculus [8] = organism: Mus musculus; assay: Ratio of the number of responders to the number of animals tested; 6/6; assay type: functional
Mus musculus [9] = organism: Mus musculus; assay: Ratio of the number of responders to the number of animals tested; 4/8; assay type: functional
[10] = Acute toxicity after intraperitoneal dose at 100 mg/kg in mice; assay type: organism-based; parameters: dose 100 mg/kg, route intraperitoneal; settings: mouse, in vivo, ip, read-out: Lethality; method in brief: as §2
[11] = Acute toxicity after intraperitoneal dose at 15 mg/kg in mice; assay type: organism-based; parameters: dose 15 mg/kg, route intraperitoneal; settings: mouse, in vivo, ip, read-out: Lethality; method in brief: as §2
Mus musculus [12] = organism: Mus musculus; assay: Ratio of the number of responders to the number of animals tested; 7/8; assay type: functional
Mus musculus [13] = organism: Mus musculus; assay: Ratio of the number of responders to the number of animals tested; 2/8; assay type: functional
Mus musculus [14] = assay: as §1; assay type: functional; method in brief: as §2
Mus musculus [15] = organism: Mus musculus; assay: Ratio of the number of responders to the number of animals tested; 8/8; assay type: functional
Rattus norvegicus [16] = assay: Percentage analgesia by using rat hot plate test after oral administration at 150 mg/kg; assay type: functional; method in brief: as §3
[17] = Acute toxicity after intraperitoneal dose at 50 mg/kg; assay type: organism-based; parameters: dose 50 mg/kg, route intraperitoneal; settings: mouse, in vivo, ip, read-out: Lethality; method in brief: as §2

Row | SMILES | Inhibition (Mus musculus [1]) [%] | Latency (Mus musculus [2]) | Analgesia (Rattus norvegicus [4]) [%] | also measured
1 | CCCCCCCC[C@H]1O[C@H]1CCCCCCCC(=O)NCc1ccc(O)c(OC)c1 | 54.5 | 13.5 | 5 | mortality [3]: 40%
2 | CCCCCCC/C=C\CCCCCCCCCCCCC(=O)NCc1ccc(O)c(OC)c1 | 29 | – | – | mortality [3]: 0%
3 | COc1cc(CNC(=O)CCCc2ccccc2)ccc1O | 40.9 | 5.6 | – | mortality [5]: 75%
4 | CCCCCCCCCCCCCC/C=C\CC(=O)NCc1ccc(O)c(OC)c1 | – | 7.5 | – | Response (Mus musculus [6]): 0
5 | CCCCCC/C=C\CCCCCCCCNC(=O)Cc1ccc(O)c(OC)c1 | – | – | 88 | –
6 | CCCCCCNC(=O)Cc1ccc(O)c(OC)c1 | -5.8 | 40.7 | – | –
7 | CCCCCCC(=O)NCc1ccc(O)c(OC)c1 | 33.7 | 29.8 | – | Response (Mus musculus [7]): 6; mortality [5]: 85%
8 | CCCCCCCCCCCCNC(=O)Cc1ccc(O)c(OC)c1 | 55.3 | 5 | – | mortality [5]: 0%
9 | COc1cc(CNC(=O)CCCCCCc2ccccc2)ccc1O | 46.2 | 6.8 | 1 | mortality [5]: 60%
10 | CCCCCCC/C=C\CCCCCCCCCC(=O)NCc1ccc(O)c(OC)c1 | 76.9 | 35.7 | 43 | mortality [3]: 40%
11 | CCCC/C=C/CCCCCCCC(=O)NCc1ccc(O)c(OC)c1 | – | – | 22 | –
12 | COc1cc(CNC(=O)CCCCCc2ccccc2)ccc1O | 57.6 | 6.2 | – | mortality [5]: 70%
13 | CCCCCCCCCC/C=C\CCCCCC(=O)NCc1ccc(O)c(OC)c1 | 68.4 | 46.1 | 37 | mortality [3]: 30%
14 | CCCCCCCC(=O)NCc1ccc(O)c(OC)c1 | 45.8 | >51.3 | – | Response (Mus musculus [8]): 6; mortality [5]: 90%
15 | CCCCCCCC/C=C\CCCCCCCCCCCCCC(=O)NCc1ccc(O)c(OC)c1 | 48 | 6.1 | – | Response (Mus musculus [6]): 0
16 | CCCC/C=C\CCCCCCCCNC(=O)Cc1ccc(O)c(OC)c1 | – | – | 74 | –
17 | CCCCCC(=O)NCc1ccc(O)c(OC)c1 | 33.6 | 16.8 | – | Response (Mus musculus [9]): 4; mortality [5]: 60%
18 | CCCC(=O)NCc1ccc(O)c(OC)c1 | 3.2 | 10.8 | – | Response (Mus musculus [9]): 4; mortality [10]: 40%
19 | CCCCCCCCCNC(=O)Cc1ccc(O)c(OC)c1 | 80.7 | 22.3 | – | mortality [11]: 86%
20 | CCCCCCCC/C=C\CCCCCCCCNC(=O)Cc1ccc(O)c(OC)c1 | 95.5 | 27.9 | 74 | Response (Mus musculus [12]): 7; mortality [3]: 50%
21 | CCCCC(=O)NCc1ccc(O)c(OC)c1 | 24.2 | 9.6 | – | mortality [10]: 60%; Response (Mus musculus [13]): 2
22 | CCCCCCCCCC(C)CCCCCCCC(=O)NCc1ccc(O)c(OC)c1 (stereo not given) | 88.3 | 26.9 | – | Response (Mus musculus [9]): 4; mortality [10]: 40%

Row | SMILES | Inhibition (Mus musculus [1]) [%] | Latency (Mus musculus [2]) | Analgesia (Rattus norvegicus [4]) [%] | also measured
23 | CCCCCCCCCC(=O)CCCCCCCC(=O)NCc1ccc(O)c(OC)c1 | – | 11.2 | – | –
24 | CCCC/C=C/C/C=C\CCCCCCCCC(=O)NCc1ccc(O)c(OC)c1.CCCCC/C=C/C=C\CCCCCCCCC(=O)NCc1ccc(O)c(OC)c1 | 66.8 | >36.6 | 34 | mortality [3]: 0%; Response (Mus musculus [7]): 6
25 | CCCCCCCCCCNC(=O)Cc1ccc(O)c(OC)c1 | 58.1 | 5.3 | – | mortality [11]: 100%
26 | CCCCCCCNC(=O)Cc1ccc(O)c(OC)c1 | 69.4 | 41.1 | – | mortality [11]: 100%
27 | CCCCCCCC[C@H]1O[C@@H]1CCCCCCCC(=O)NCc1ccc(O)c(OC)c1 | 26 | 10.7 | – | Lethality (Mus musculus [14]): 60%
28 | CCCCCCCCCC/C=C/CCCCCC(=O)NCc1ccc(O)c(OC)c1 | 26.7 | 11.5 | 27 | mortality [3]: 60%; Response (Mus musculus [13]): 2
29 | CCCCC/C=C\C/C=C\CCCCCCCCNC(=O)Cc1ccc(O)c(OC)c1 | – | – | 89 | –
30 | CCCCCCC/C=C/CCCCCCCCC(=O)NCc1ccc(O)c(OC)c1 | 10.9 | 7.1 | 37 | Response (Mus musculus [6]): 0; mortality [3]: 60%
31 | CCCCC/C=C\CCCCCCCCCCC(=O)NCc1ccc(O)c(OC)c1 | 60 | >39.9 | – | mortality [3]: 30%; Response (Mus musculus [15]): 8
32 | CCCCCCCC/C=C\CCCCCCCNC(=O)Cc1ccc(O)c(OC)c1 | – | – | 66 | –
33 | CCCCCCCCCCCCCCCCCC(=O)NCc1ccc(O)c(OC)c1 | 11.3 | 5.9 | 3 | Response (Mus musculus [6]): 0; mortality [5]: 0%
34 | C=C(CCCCCCCCC)CCCCCCCC(=O)NCc1ccc(O)c(OC)c1 | 96.2 | >22.8 | 67 | mortality [3]: 60%; Response (Mus musculus [13]): 2
35 | CCCCCCCCCCC(=O)NCc1ccc(O)c(OC)c1 | 29.6 | 47.7 | – | Response (Mus musculus [12]): 7; mortality [5]: 80%
36 | CCCCCC/C=C\CCCCCCCCCCNC(=O)Cc1ccc(O)c(OC)c1 | – | – | – | Analgesia (Rattus norvegicus [16]): 62%
37 | CCCCCc1ccc(C(=O)NCc2ccc(O)c(OC)c2)cc1 | 9.3 | 6.9 | – | mortality [5]: 60%
38 | CCCCCCCCCCCC(=O)NCc1ccc(O)c(OC)c1 | 48.1 | 9.9 | – | Response (Mus musculus [6]): 0; mortality [17]: 100%; mortality [11]: 25%
39 | CCCCCCCC#CCCCCCCCCC(=O)NCc1ccc(O)c(OC)c1 | 50.3 | >18.6 | 15 | mortality [3]: 70%; Response (Mus musculus [13]): 2
40 | CCCCC/C=C\CCCCCCCCC(=O)NCc1ccc(O)c(OC)c1 | 79.3 | >48.8 | – | Response (Mus musculus [12]): 7; mortality [3]: 10%
41 | COc1cc(CC(=O)NC2CCCCCCC2)ccc1O | 34.7 | 34.2 | 4 | Response (Mus musculus [8]): 6; mortality [3]: 80%
42 | C#CCCCCCCCCC(=O)NCc1ccc(O)c(OC)c1 | 36.4 | 17.1 | 15 | mortality [5]: 90%
43 | COc1cc(CNC(=O)CCCCc2ccccc2)ccc1O | 56.4 | 12.2 | – | mortality [5]: 90%
44 | CCCCCCCC/C=C/CCCCCCCCNC(=O)Cc1ccc(O)c(OC)c1 | – | – | 95 | –
